Test results reported in ChEMBL document CHEMBL1142725, “Synthesis and discovery of pyrazine-pyridine biheteroaryl as a novel series of potent vascular endothelial growth factor receptor-2 inhibitors” (J Med Chem, 2005).
pIC50: −log10 of the molar value.

How the values were obtained:
Casein kinase II = Casein kinase II (Homo sapiens, UniProt P19784+P67870+P68400); assay: Inhibition of casein kinase II; type: protein-complex assay
[1] = target: Vascular endothelial growth factor receptor (Homo sapiens, UniProt P17948+P35916+P35968); assay: Inhibition of VEGF-stimulated human umbilical vein endothelial cell proliferation; type: functional, cell-based
In short: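 HUVEC trypsinized and seeded in F-12K with 0.2% heat-inactivated FBS, stimulated with 2 ng/well VEGF with or without compound. BrdU added 24 h after VEGF, then incubated another 20-24 h. Incorporation read by BrdU cell-proliferation ELISA.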

[2] = target: Vascular endothelial growth factor receptor 2 (Homo sapiens, UniProt P35968); assay: Inhibition of human vascular endothelial growth factor receptor 2
HeLa = assay: Inhibitory concentration against Proliferation of HeLa cells (cervical adenocarcinoma); type: functional, cell-based; settings: Homo sapiens
In short: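 HeLa cells grown in MEM with 0.1 mM nonessential amino acids, 1 mM pyruvate, 2 mM L-glutamine and 10% FCS at 37 °C, 5% CO2. Seeded in scintillating microplates in complete medium and incubated 24 h. Compound added for 24 h, then 0.2 µCi methyl-[14C]thymidine per well for a further 24 h.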

[3] = target: Cyclin-dependent kinase 4 (Homo sapiens, UniProt P11802); assay: Inhibition of cyclin-dependent kinase 4
[4] = target: Protein kinase C gamma type (Homo sapiens, UniProt P05129); assay: Inhibition of protein kinase C gamma
[5] = target: Mitogen-activated protein kinase 1 (Homo sapiens, UniProt P28482); assay: Inhibition of mitogen activated protein kinase (ERK2)
[6] = target: Fibroblast growth factor receptor 2 (Homo sapiens, UniProt P21802); assay: Inhibition of fibroblast growth factor receptor 2
[7] = target: cAMP-dependent protein kinase (PKA) (Homo sapiens, UniProt P22694+P17612+P22612); assay: Inhibition of protein kinase A; type: protein assay
[8] = target: Protein kinase C beta type (Homo sapiens, UniProt P05771); assay: Inhibition of protein kinase C beta 2
[9] = target: Cyclin-dependent kinase 1 (Homo sapiens, UniProt P06493); assay: Inhibition of human cyclin-dependent kinase 1
Cyclin-dependent kinase 1, sequence (P06493 whole entry): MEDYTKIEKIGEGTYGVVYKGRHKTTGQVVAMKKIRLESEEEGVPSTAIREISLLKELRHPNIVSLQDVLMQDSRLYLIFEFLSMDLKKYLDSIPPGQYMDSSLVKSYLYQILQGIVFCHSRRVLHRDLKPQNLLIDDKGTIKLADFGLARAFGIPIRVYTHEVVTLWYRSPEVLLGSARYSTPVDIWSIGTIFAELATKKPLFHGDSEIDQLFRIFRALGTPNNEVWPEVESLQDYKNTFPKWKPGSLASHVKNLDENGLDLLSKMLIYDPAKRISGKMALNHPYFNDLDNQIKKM

Vascular endothelial growth factor receptor 2, sequence (P35968 whole entry): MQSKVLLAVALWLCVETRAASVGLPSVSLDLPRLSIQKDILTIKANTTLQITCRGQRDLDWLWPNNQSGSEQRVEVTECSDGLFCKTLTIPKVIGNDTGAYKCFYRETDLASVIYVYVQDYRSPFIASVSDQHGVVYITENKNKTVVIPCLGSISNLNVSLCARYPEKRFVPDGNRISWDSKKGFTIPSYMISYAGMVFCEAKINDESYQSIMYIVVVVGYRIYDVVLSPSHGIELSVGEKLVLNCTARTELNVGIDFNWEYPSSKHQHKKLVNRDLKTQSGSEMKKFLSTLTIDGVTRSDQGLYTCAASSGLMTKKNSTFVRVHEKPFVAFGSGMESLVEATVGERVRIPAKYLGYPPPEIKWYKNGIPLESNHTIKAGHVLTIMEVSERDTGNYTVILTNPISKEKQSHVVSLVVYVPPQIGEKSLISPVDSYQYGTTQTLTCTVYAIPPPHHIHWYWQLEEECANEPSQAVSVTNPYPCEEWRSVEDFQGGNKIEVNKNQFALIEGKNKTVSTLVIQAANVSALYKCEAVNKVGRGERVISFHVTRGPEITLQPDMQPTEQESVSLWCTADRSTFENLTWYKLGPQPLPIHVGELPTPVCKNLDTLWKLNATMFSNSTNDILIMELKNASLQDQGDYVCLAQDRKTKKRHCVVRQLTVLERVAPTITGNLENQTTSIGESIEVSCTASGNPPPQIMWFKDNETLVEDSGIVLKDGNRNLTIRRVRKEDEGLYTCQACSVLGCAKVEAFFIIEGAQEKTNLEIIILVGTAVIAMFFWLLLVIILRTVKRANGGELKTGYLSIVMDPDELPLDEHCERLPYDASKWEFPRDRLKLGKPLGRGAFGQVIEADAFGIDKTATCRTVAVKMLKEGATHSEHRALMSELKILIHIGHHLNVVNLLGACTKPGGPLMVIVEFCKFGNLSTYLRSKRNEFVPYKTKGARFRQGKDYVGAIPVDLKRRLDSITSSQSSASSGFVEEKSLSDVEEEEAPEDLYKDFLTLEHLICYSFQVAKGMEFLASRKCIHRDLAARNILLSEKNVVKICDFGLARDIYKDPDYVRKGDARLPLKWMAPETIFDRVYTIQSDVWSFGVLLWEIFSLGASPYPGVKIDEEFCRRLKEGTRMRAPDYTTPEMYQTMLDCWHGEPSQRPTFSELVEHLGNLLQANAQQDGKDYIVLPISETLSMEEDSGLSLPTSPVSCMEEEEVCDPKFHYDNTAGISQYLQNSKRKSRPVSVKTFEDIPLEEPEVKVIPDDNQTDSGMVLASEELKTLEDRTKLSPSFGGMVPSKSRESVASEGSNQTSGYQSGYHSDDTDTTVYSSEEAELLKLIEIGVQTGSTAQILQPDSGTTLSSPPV
Fibroblast growth factor receptor 2, sequence (P21802 whole entry): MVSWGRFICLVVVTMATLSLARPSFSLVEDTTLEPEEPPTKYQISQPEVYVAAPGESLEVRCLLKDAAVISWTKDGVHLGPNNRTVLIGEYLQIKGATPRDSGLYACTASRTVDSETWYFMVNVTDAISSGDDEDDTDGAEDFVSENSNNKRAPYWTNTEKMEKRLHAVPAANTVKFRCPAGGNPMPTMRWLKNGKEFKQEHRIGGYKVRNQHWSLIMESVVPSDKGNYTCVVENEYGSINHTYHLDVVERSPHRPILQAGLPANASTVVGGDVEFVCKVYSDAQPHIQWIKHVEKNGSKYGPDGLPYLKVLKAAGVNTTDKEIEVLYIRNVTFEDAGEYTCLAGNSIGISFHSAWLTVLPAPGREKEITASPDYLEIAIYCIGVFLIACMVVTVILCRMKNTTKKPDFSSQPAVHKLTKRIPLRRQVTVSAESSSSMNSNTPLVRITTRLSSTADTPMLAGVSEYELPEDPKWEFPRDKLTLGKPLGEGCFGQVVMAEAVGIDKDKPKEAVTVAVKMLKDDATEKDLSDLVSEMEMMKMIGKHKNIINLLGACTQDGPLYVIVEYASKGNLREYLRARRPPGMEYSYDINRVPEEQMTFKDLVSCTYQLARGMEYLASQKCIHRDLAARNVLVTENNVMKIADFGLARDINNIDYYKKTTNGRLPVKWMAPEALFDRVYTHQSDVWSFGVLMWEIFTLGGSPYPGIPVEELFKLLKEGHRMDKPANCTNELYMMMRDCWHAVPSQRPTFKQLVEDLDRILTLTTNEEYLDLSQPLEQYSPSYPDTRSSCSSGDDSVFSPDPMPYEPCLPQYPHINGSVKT
Protein kinase C beta type, sequence (P05771 whole entry): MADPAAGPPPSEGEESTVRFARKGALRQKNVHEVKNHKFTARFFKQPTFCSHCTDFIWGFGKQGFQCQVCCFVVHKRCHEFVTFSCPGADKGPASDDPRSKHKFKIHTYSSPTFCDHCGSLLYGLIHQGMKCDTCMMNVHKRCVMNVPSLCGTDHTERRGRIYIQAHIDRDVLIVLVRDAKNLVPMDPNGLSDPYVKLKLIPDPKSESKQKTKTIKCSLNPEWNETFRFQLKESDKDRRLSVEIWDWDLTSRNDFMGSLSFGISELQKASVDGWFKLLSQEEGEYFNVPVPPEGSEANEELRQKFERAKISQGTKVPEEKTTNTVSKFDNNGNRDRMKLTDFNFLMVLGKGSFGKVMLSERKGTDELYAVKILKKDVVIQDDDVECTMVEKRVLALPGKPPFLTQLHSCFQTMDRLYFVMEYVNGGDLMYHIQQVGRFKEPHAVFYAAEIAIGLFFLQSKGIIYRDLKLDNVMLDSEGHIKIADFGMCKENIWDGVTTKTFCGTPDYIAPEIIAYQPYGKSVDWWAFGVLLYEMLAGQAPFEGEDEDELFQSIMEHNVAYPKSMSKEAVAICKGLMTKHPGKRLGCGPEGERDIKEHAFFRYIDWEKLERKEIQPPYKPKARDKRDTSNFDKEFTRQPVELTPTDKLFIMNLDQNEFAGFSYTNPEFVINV
Casein kinase II, sequence (P67870 whole entry): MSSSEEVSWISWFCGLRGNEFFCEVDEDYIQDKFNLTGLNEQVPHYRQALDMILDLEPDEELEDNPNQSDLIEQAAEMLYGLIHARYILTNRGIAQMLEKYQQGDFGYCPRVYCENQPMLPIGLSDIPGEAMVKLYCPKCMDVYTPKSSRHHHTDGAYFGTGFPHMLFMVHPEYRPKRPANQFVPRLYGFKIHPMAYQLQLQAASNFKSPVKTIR
Casein kinase II, sequence (P68400 whole entry): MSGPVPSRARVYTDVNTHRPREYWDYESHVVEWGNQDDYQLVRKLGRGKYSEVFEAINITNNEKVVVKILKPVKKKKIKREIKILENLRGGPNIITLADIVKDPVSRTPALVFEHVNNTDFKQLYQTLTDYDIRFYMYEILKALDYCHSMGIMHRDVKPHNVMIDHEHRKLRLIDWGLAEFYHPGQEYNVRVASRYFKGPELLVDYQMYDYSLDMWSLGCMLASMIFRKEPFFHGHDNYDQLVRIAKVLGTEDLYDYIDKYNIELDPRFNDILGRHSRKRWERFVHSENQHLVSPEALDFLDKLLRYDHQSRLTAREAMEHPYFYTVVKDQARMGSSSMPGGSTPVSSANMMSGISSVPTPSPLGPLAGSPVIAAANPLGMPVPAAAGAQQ
Casein kinase II, sequence (P19784 whole entry): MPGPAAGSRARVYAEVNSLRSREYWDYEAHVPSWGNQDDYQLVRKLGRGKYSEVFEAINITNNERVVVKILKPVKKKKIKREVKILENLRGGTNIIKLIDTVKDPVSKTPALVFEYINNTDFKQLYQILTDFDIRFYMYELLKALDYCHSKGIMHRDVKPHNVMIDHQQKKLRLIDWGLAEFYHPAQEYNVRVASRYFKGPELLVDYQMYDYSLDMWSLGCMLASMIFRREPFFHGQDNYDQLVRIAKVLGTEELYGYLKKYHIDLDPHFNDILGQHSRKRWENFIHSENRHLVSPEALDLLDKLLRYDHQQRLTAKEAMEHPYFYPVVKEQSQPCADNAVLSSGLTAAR

| pIC50 [2] | pIC50 [9] | SMILES | also measured |
| --- | --- | --- | --- |
| 7.08 | – | OCCCNc1cncc(-c2cncc(Nc3cccc(Cl)c3)n2)c1 | pIC50 (Casein kinase II): < 5.00; IC50 [1]: 5 nM; pIC50 (HeLa): < 5.00; pIC50 [3]: < 5.00; pIC50 [4]: < 5.00; pIC50 [5]: < 5.00; pIC50 [6]: 6.68; IC50 [7]: > 10000 nM; pIC50 [8]: < 5.00 |
| < 5.00 | < 5.00 | OCCCNc1ccc(-c2ncncc2Nc2cccc(Cl)c2)cn1 | – |
| 6.30 | < 5.00 | OCCCNc1cncc(-c2cncc(Nc3cccc(Cl)c3)n2)n1 | – |
| < 5.00 | 5.62 | OCCCNc1cncc(-c2cc(Nc3cccc(Cl)c3)ncn2)c1 | – |
| < 5.00 | < 5.00 | OCCCNc1cncc(-c2ncc(Nc3cccc(Cl)c3)cn2)c1 | – |
| < 5.00 | < 5.00 | OCCCNc1cccc(-c2cncc(Nc3cccc(Cl)c3)n2)n1 | – |
| 6.15 | 5.09 | OCCCNc1ncc(-c2cncc(Nc3cccc(Cl)c3)n2)s1 | – |
| < 5.00 | < 5.00 | OCCCNc1cncc(-c2cnc(Nc3cccc(Cl)c3)cn2)c1 | – |
| 5.68 | < 5.00 | OCCCNc1ncc(-c2cncc(Nc3cccc(Cl)c3)n2)o1 | – |
| 6.30 | 6.30 | OCCCNc1cc(-c2cncc(Nc3cccc(Cl)c3)n2)ccn1 | – |
| – | 7.77 | OCCCNc1cc(-c2ccnc(Nc3cccc(Cl)c3)n2)ccn1 | – |
| 6.12 | 5.65 | OCCCNc1cnccc1-c1cncc(Nc2cccc(Cl)c2)n1 | – |
| < 5.00 | < 5.00 | OCCCNc1ccc(-c2cncc(Nc3cccc(Cl)c3)n2)nc1 | – |
